Experiments:
[1] = target: T1, Sodium-dependent serotonin transporter (Rattus norvegicus, UniProt P31652); assay: Binding affinity towards serotonin transporter 5-HTT was determined using [3H]paroxetine radioligand.
Summary of the method: (§1)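 Competition binding at the 5-HTT with 0.2 nM [3H]paroxetine (final concentration). Other procedures follow earlier published methods.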

[2] = target: T2, Norepinephrine transporter (Rattus norvegicus, UniProt Q9WTR4); assay: Binding affinity towards norepinephrine transporter was determined using [3H]nisoxetine radioligand.
Summary of the method: (§2)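 Competition binding at the NET with 0.5 nM [3H]nisoxetine (final concentration). Other procedures follow earlier published methods.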

[3] = target: T1, Sodium-dependent serotonin transporter; assay: Inhibitory concentration required to inhibit serotonin transporter 5-HTT was determined by using [3H]paroxetine radioligand; summary of the method: as §1
[4] = target: Sodium-dependent dopamine transporter (Rattus norvegicus, UniProt P23977); assay: Inhibitory concentration required to inhibit dopamine transporter DAT was determined by using [3H]WIN-35428 radioligand
Summary of the method: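 Competition binding at the DAT with 0.5 nM [3H]WIN35,428 (final concentration). Other procedures follow earlier published methods.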

[5] = target: T2, Norepinephrine transporter; assay: Inhibition of norepinephrine transporter (NET) determined using [3H]nisoxetine radioligand.; summary of the method: as §2
Mus musculus [6] = assay: Percent change in locomotor activity in mice at 3 mg/kg i.p. in 2 h.; type: functional; conditions: route intraperitoneal
Summary of the method: (§3)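 Mice habituated 1/2 h to photocell activity chambers, then injected ip with compound homogenized in 0.5% methyl cellulose (10 mL/kg); vehicle controls; N = 5 or 6 per dose. Photobeam interruptions recorded in 10-min bins for 4 h, grouped into 1-h bins; one-way ANOVA with Newman-Keuls post hoc test (p < 0.05).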

Mus musculus [7] = assay: Percent change from vehicle in locomotor activity in mice at 10 mg/kg (ip) in 3 h; type: functional
Mus musculus [8] = species: Mus musculus; assay: Hour 1 ratio to cocaine was determined for locomotor activity in mice; type: functional
Mus musculus [9] = assay: Percent change in locomotor activity in mice at 3 mg/kg i.p. in 4 h.; type: functional; conditions: route intraperitoneal; summary of the method: as §3
Mus musculus [10] = assay: Percent change from vehicle in locomotor activity in mice at 10 mg/kg (ip) in 4 h; type: functional
Rattus norvegicus [11] = assay: Drug discrimination effect of compound in rats, expressed as percent of rats choosing the cocaine lever at dose 1 mg/kg (ip); type: functional
Mus musculus [12] = species: Mus musculus; assay: Effective dose for locomotor activity in mice in the peak hour.; type: functional
Mus musculus [13] = assay: Percent change locomotor activity in mice at 1 mg/kg i.p. in 3 h.; type: functional; conditions: route intraperitoneal; summary of the method: as §3
Mus musculus [14] = assay: Percent change in locomotor activity in mice at 1 mg/kg i.p. in 1 h.; type: functional; conditions: route intraperitoneal
Rattus norvegicus [15] = assay: Drug discrimination effect of compound in rats, expressed as percent of rats choosing the cocaine lever at dose 10 mg/kg (ip); type: functional
Mus musculus [16] = assay: Percent change in locomotor activity in mice at 3 mg/kg i.p. in 3 h.; type: functional; conditions: route intraperitoneal; summary of the method: as §3
Mus musculus [17] = assay: Percent change from vehicle in locomotor activity in mice at 10 mg/kg (ip) in 2 h; type: functional
Mus musculus [18] = assay: Percent change in locomotor activity in mice at 3 mg/kg i.p. in 1 h.; type: functional; conditions: route intraperitoneal; summary of the method: as §3
Mus musculus [19] = assay: Percent change from vehicle in locomotor activity in mice at 10 mg/kg (ip) in 1 h; type: functional
Mus musculus [20] = assay: Percent change in locomotor activity in mice at 1 mg/kg i.p. in 2 h.; type: functional; conditions: route intraperitoneal; summary of the method: as §3
Rattus norvegicus [21] = assay: Drug discrimination effect of compound in rats, expressed as percent of rats choosing the cocaine lever at dose 3 mg/kg (ip); type: functional
Rattus norvegicus [22] = assay: Drug discrimination effect of compound in rats, expressed as percent of rats choosing the cocaine lever at dose 5.6 mg/kg (ip); type: functional
Mus musculus [23] = assay: Percent change in locomotor activity in mice at 1 mg/kg i.p. in 4 h.; type: functional; conditions: route intraperitoneal; summary of the method: as §3
Rattus norvegicus [24] = assay: Effective dose for drug discrimination effect in rat (ip); type: functional
Summary of the method: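 Cocaine-trained rat drug discrimination, FR10, 10-min sessions. Compound in 0.5% methyl cellulose given ip 15 min before session, usually to 7-8 rats per dose. Doses were raised from ≤20% to ≥80% cocaine-lever choice, capped at 30 mg/kg, >50% loss of pressing, or side effects.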

Mus musculus [25] = assay: Percent change from vehicle in locomotor activity in mice at 0.3 mg/kg (ip) in 4 h; type: functional
Mus musculus [26] = assay: Percent change from vehicle in locomotor activity in mice at 0.3 mg/kg (ip) in 1 h; type: functional
Rattus norvegicus [27] = assay: Drug discrimination effect of compound in rats, expressed as percent of rats choosing the cocaine lever at dose 1.7 mg/kg (ip); type: functional
Mus musculus [28] = assay: Percent change from vehicle in locomotor activity in mice at 0.3 mg/kg (ip) in 3 h; type: functional
Mus musculus [29] = assay: Percent change from vehicle in locomotor activity in mice at 0.3 mg/kg (ip) in 2 h; type: functional

T2 sequence (Q9WTR4 whole entry): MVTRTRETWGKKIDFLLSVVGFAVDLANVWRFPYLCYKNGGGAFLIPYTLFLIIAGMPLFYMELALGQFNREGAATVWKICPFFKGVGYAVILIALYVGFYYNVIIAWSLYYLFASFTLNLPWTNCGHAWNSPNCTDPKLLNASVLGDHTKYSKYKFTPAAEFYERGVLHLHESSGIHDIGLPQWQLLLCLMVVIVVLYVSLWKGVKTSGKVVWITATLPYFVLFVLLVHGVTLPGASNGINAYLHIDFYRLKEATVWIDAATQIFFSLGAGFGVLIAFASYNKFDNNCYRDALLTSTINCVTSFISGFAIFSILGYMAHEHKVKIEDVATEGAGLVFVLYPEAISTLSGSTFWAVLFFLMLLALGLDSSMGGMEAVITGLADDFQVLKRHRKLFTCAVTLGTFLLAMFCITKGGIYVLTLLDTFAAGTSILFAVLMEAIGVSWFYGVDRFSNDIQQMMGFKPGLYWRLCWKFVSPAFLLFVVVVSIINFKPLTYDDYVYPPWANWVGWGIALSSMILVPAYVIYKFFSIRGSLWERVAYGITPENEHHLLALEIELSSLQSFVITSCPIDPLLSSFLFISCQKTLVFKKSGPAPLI
T1 sequence (P31652 whole entry): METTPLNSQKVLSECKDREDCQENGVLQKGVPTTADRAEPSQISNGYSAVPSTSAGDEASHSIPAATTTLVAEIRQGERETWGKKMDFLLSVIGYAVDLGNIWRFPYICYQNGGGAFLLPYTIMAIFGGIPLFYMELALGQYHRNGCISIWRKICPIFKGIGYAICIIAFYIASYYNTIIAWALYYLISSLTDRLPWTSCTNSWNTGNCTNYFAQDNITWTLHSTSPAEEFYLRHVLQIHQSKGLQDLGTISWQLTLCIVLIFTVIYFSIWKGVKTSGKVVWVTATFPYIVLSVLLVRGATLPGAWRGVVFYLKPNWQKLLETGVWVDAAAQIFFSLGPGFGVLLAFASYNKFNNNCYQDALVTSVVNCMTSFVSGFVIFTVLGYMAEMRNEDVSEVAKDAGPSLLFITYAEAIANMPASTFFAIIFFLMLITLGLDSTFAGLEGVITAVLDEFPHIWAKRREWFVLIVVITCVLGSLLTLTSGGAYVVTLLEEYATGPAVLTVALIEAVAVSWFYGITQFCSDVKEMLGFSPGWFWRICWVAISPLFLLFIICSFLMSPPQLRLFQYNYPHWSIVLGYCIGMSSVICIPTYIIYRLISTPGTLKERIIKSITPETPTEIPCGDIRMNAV
Chain of Sodium-dependent dopamine transporter (P23977 whole entry): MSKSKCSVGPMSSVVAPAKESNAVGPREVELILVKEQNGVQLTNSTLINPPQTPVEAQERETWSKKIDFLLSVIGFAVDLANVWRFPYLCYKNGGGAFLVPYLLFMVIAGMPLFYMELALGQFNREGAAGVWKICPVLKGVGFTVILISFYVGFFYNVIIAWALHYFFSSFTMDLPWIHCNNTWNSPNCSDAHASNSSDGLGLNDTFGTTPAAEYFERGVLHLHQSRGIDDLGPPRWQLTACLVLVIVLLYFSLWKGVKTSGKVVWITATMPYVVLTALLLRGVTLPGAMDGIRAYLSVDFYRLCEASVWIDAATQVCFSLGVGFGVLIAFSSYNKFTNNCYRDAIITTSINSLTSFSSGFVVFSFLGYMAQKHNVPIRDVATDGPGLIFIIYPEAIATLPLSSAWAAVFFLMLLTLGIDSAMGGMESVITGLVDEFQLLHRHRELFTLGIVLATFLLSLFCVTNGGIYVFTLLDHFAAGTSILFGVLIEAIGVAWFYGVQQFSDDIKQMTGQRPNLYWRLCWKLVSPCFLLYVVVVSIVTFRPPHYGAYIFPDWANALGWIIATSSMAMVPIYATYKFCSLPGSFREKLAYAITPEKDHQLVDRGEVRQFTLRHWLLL

SMILES	Ki [1] [nM]	Ki [2] [nM]	IC50 [3] [µM]	IC50 [4] [nM]	IC50 [5] [nM]	Change (Mus musculus [6]) [%]	Change (Mus musculus [7]) [%]	Ratio (Mus musculus [8])	Change (Mus musculus [9]) [%]	Change (Mus musculus [10]) [%]	ED50 (Mus musculus [12]) [mg/kg]	Change (Mus musculus [13]) [%]	Change (Mus musculus [14]) [%]	Drug discrimination effect (Rattus norvegicus [15]) [%]	Change (Mus musculus [16]) [%]	Change (Mus musculus [17]) [%]	Change (Mus musculus [18]) [%]	Change (Mus musculus [20]) [%]	Drug discrimination effect (Rattus norvegicus [21]) [%]	Change (Mus musculus [23]) [%]	also measured
Cc1ccc(C2CC3CCC(C2c2cc(C(C)(C)C)no2)N3C)cc1 (stereo not drawn)	26000	1820	295	26	3330	–	–	–	–	–	–	–	–	–	–	–	–	–	–	–	–
COc1ccc(-c2cc(C3C(c4ccc(Cl)cc4)CC4CCC3N4C)on2)cc1 (stereo not drawn)	535	454	5.88	1.57	762	481	2830	1.2	335	2120	3.7	101	0	50	662	1337	197	51	0	-21	Drug discrimination effect (Rattus norvegicus [11]): 0%; Change (Mus musculus [19]): 521%; Drug discrimination effect (Rattus norvegicus [22]): 43%
CN1C2CCC1C(c1cc(-c3ccc(Cl)cc3)no1)C(c1ccc(Cl)cc1)C2 (stereo not drawn)	–	3790	> 76	6.42	5290	237	838	0.4	389	1372	3.6	74	15	50	298	612	59	19	13	39	Drug discrimination effect (Rattus norvegicus [11]): 0%; Change (Mus musculus [19]): 166%; Drug discrimination effect (Rattus norvegicus [22]): 0%
Cc1ccc(C2CC3CCC(C2C(=O)OC(C)C)N3C)cc1 (stereo not drawn)	1160	554	1.93	–	6090	–	–	–	–	–	–	–	–	–	–	–	–	–	–	–	–
CN1C2CCC1C(C(=O)Oc1ccccc1)C(c1ccc(Cl)cc1)C2 (stereo not drawn)	1780	213	2.96	–	2340	–	–	–	–	–	–	–	–	–	–	–	–	–	–	–	–
Cc1ccc(C2CC3CCC(C2c2cc(-c4ccccc4)no2)N3C)cc1 (stereo not drawn)	465	239	5.11	1.58	398	369	363	1.2	329	141	2.5	89	48	86	283	663	244	139	0	154	ED50 (Rattus norvegicus [24]): 4.88 mg/kg; Change (Mus musculus [19]): 526%; Drug discrimination effect (Rattus norvegicus [22]): 75%
CN1C2CC[C@@H]1C[C@H](c1ccc(Cl)cc1)C2c1cc(-c2ccccc2)no1 (stereo partly drawn)	305	220	0.504	–	2420	456	485	1.1	378	924	3.4	45	11	75	377	402	331	27	29	76	ED50 (Rattus norvegicus [24]): 4.73 mg/kg; Change (Mus musculus [19]): 513%; Drug discrimination effect (Rattus norvegicus [22]): 63%
Cc1ccc(-c2cc(C3C(c4ccc(Cl)cc4)CC4CCC3N4C)on2)cc1 (stereo not drawn)	522	1030	5.74	4.09	1710	153	1024	0.7	119	493	3.9	-49	8	88	265	1034	23	44	14	170	Drug discrimination effect (Rattus norvegicus [11]): 14%; ED50 (Rattus norvegicus [24]): 5.95 mg/kg; Change (Mus musculus [19]): 308%; Drug discrimination effect (Rattus norvegicus [22]): 50%
Cc1ccc(C2CC3CCC(C2c2cc(C(C)C)no2)N3C)cc1 (stereo not drawn)	3900	1550	42.9	4.5	2520	241	765	0.9	70	576	4.7	-20	-1	86	207	532	329	29	25	24	ED50 (Rattus norvegicus [24]): 4.63 mg/kg; Change (Mus musculus [19]): 637%; Drug discrimination effect (Rattus norvegicus [22]): 67%
CN1C2CCC1C(c1cc(C(C)(C)C)no1)C(c1ccc(Cl)cc1)C2 (stereo not drawn)	3350	3810	36.8	7.31	6320	204	1272	0.9	-29	229	4	135	41	83	206	769	112	103	50	33	Drug discrimination effect (Rattus norvegicus [11]): 0%; ED50 (Rattus norvegicus [24]): 3.04 mg/kg; Change (Mus musculus [19]): 388%; Drug discrimination effect (Rattus norvegicus [22]): 88%
CC(C)c1cc(C2C(c3ccc(Cl)cc3)CC3CCC2N3C)on1 (stereo not drawn)	211	575	2.32	1.19	954	995	–	1.9	1745	–	0.8	188	370	–	680	–	876	632	63	-2	Change (Mus musculus [25]): -39%; Change (Mus musculus [26]): 34%; Drug discrimination effect (Rattus norvegicus [11]): 13%; Drug discrimination effect (Rattus norvegicus [27]): 25%; Change (Mus musculus [28]): -21%; Change (Mus musculus [29]): 41%
CN1C2CCC1C(c1cc(-c3ccc(F)cc3)no1)C(c1ccc(Cl)cc1)C2 (stereo not drawn)	660	553	7.26	1.86	918	463	514	1.6	392	767	2.8	-77	-26	63	479	832	271	38	13	37	Change (Mus musculus [19]): 729%; Drug discrimination effect (Rattus norvegicus [22]): 43%

Source: ChEMBL document CHEMBL1148376, “Synthesis, monoamine transporter binding properties, and behavioral pharmacology of a series of 3beta-(substituted phenyl)-2beta-(3'-substituted isoxazol-5-yl)tropanes” (J Med Chem, 2004)
